Our source for the inhibition and IC50 values is ChEMBL document CHEMBL1158361, “Discovering novel quercetin-3-O-amino acid-esters as a new class of Src tyrosine kinase inhibitors” (Eur J Med Chem, 2009).

SMILES strings stand for the structures.

For assay [1], the target named is Epidermal growth factor receptor (Homo sapiens) (UniProt P00533). Kind of assay: Inhibition of EGFR at 10 uM. An outline of the steps:
(§1)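 Wells were precoated with 20 μg/mL poly(Glu,Tyr)4:1 substrate, then given an 8 μM ATP solution (added concentration) and compound. Purified EGFR or Src in kinase buffer ran for 60 min at 37 °C, in triplicate, with 0.1% DMSO as negative control. Phosphotyrosine was detected with PY99, HRP anti-mouse IgG and o-phenylenediamine/H2O2 at A490. Inhibition % = [1 − A490/A490 control] × 100, and IC50 was taken from inhibition curves.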

Assay [2] concerns the target T1, Proto-oncogene tyrosine-protein kinase Src (Homo sapiens, UniProt P12931). Kind of assay: Inhibition of Src at 10 uM. An outline of the steps: as §1
The target in assay [3] is T1, Proto-oncogene tyrosine-protein kinase Src. Kind of assay: Inhibition of Src. An outline of the steps:
as §1

T1 sequence (P12931 2-536 limits assumed): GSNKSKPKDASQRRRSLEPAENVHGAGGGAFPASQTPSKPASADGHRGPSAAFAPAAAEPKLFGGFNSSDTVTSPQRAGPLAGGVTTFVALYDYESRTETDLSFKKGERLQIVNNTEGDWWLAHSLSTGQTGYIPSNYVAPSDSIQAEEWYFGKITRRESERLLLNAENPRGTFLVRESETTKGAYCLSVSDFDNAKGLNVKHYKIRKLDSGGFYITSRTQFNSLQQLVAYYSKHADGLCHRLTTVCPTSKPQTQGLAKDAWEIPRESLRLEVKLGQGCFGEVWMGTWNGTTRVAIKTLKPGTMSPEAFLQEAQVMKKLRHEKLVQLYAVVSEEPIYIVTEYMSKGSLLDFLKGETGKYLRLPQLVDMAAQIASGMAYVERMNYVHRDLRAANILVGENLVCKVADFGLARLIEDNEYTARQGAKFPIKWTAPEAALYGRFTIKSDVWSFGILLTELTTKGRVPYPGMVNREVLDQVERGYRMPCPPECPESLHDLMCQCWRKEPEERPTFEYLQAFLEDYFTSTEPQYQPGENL
Epidermal growth factor receptor (Homo sapiens), sequence (P00533 whole entry): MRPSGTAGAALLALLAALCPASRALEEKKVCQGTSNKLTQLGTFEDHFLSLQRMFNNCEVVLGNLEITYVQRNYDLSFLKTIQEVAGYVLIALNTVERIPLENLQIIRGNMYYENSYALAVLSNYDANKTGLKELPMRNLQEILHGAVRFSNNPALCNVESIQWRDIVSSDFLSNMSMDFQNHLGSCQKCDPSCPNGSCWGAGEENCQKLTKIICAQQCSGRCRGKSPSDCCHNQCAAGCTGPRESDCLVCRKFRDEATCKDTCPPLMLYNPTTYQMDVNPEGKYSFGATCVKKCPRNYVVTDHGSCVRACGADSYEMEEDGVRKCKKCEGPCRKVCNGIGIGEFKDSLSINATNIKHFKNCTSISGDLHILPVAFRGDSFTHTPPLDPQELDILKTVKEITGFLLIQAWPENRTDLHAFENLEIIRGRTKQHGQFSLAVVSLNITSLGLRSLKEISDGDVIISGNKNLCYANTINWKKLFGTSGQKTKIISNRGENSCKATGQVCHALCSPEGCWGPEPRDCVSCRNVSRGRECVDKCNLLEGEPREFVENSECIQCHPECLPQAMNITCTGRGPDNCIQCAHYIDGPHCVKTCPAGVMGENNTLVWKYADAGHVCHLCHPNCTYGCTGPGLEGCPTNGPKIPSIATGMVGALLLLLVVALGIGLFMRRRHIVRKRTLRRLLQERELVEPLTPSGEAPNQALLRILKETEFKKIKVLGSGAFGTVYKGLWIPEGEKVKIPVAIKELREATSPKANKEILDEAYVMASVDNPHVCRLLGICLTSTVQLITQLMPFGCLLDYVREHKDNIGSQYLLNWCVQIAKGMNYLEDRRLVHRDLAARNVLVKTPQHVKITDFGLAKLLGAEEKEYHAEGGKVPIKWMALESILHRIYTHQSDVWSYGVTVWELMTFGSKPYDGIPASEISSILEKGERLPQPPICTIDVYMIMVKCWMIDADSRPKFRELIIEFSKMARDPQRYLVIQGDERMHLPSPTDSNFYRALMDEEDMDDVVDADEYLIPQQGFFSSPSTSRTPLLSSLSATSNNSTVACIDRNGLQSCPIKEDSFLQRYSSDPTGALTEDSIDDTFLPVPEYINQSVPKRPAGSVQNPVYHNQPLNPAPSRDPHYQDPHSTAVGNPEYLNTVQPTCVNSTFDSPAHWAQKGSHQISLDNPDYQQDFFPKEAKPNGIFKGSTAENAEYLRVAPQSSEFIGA

As a reminder, the inhibition is the change of the read-out against control, counted positive when it falls. A word on the IC50: it is the concentration at which inhibition is half-maximal. Higher therefore signals weaker potency. Regarding `CC(=O)N[C@@H](Cc1ccccc1)C(=O)Oc1c(-c2ccc(O)c(O)c2)oc2cc(O)cc(O)c2c1=O`, the figures for the inhibition in assay [1] and in assay [2] were 20.9% and 60.5%, respectively. The molecule also gave an IC50 in assay [3] of 5.9 µM.

Turning to `CC(=O)N1CCC[C@H]1C(=O)Oc1c(-c2ccc(O)c(O)c2)oc2cc(O)cc(O)c2c1=O`, the inhibition worked out at 21% in assay [1] and 24.3% in assay [2].

Regarding `CC(C)(C)OC(=O)N[C@@H](Cc1c[nH]c2ccccc12)C(=O)Oc1c(-c2ccc(O)c(O)c2)oc2cc(O)cc(O)c2c1=O`, the inhibition in assay [1] came out at 15.6%; in assay [2] it was 44.4%.

Molecule `CC(C)(C)n1nc(-c2ccc(Cl)cc2)c2c(N)ncnc21` yielded an inhibition in assay [2] of 99%.

For `CC(C)(C)OC(=O)NCC(=O)Oc1c(-c2ccc(O)c(O)c2)oc2cc(O)cc(O)c2c1=O`, the inhibition in assay [1] came to 43.2%; in assay [2], 76.2%. Moreover, the IC50 in assay [3] is 3.3 µM.

Consider `CC(C)(C)OC(=O)N1CCC[C@H]1C(=O)Oc1c(-c2ccc(O)c(O)c2)oc2cc(O)cc(O)c2c1=O`, for which the inhibition in assay [1] turned out to be 19.3%; in assay [2] it was 27.7%.

As for `C[C@@H](O)[C@H](NC(=O)OC(C)(C)C)C(=O)Oc1c(-c2ccc(O)c(O)c2)oc2cc(O)cc(O)c2c1=O`, the inhibition in assay [1] is 36.8%; in assay [2], 76.1%. The molecule also had an IC50 in assay [3] of 3.5 µM.

`CC(C)[C@H](NC(=O)OC(C)(C)C)C(=O)Oc1c(-c2ccc(O)c(O)c2)oc2cc(O)cc(O)c2c1=O`: the inhibition in assay [1] came out at 21%; in assay [2], 52.5%. In addition, the IC50 in assay [3] was 7.4 µM.

As for `COc1cc2ncnc(Nc3ccc(OCc4ccccc4)cc3)c2cc1OC`, in assay [1], the inhibition is 97.2%.

As to `O=c1c(O)c(-c2ccc(O)c(O)c2)oc2cc(O)cc(O)c12` [QUERCETIN], in assay [3], the midpoint of inhibition, the IC50, lay at 15 µM.

For the molecule `C[C@H](O)[C@@H](NC(=O)OC(C)(C)C)C(=O)Oc1c(-c2ccc(O)c(O)c2)oc2cc(O)cc(O)c2c1=O`, the inhibition was found to be 34.6% in assay [1] and 71% in assay [2]. For the same molecule, in assay [3], the midpoint of inhibition, the IC50, lay at 4.9 µM.

Turning to `CC(C)(C)OC(=O)N[C@@H](Cc1ccccc1)C(=O)Oc1c(-c2ccc(O)c(O)c2)oc2cc(O)cc(O)c2c1=O`, the inhibition was determined as 35.9% in assay [1] and 40.9% in assay [2].

As for `CC(C)[C@@H](NC(=O)OC(C)(C)C)C(=O)Oc1c(-c2ccc(O)c(O)c2)oc2cc(O)cc(O)c2c1=O`, the inhibition was found to be 22.3% in assay [1] and 40.7% in assay [2].

Take `CC(C)(C)OC(=O)N[C@@H](CC(N)=O)C(=O)Oc1c(-c2ccc(O)c(O)c2)oc2cc(O)cc(O)c2c1=O`: the inhibition in assay [1] stood at 23.8%; in assay [2] it was 50.8%. In addition, the IC50 in assay [3] was determined as 9.9 µM.

As to `CC(=O)N[C@@H](CC(C)C)C(=O)Oc1c(-c2ccc(O)c(O)c2)oc2cc(O)cc(O)c2c1=O`, the inhibition in assay [1] was found to be 25.9%; in assay [2], 39%.

Consider `CC(C)C[C@H](NC(=O)OC(C)(C)C)C(=O)Oc1c(-c2ccc(O)c(O)c2)oc2cc(O)cc(O)c2c1=O`, for which the results for the inhibition in assay [1] and in assay [2] were 30.4% and 55.4%, respectively. This molecule had an IC50 in assay [3] of 4.2 µM.

Turning to `C[C@H](NC(=O)OC(C)(C)C)C(=O)Oc1c(-c2ccc(O)c(O)c2)oc2cc(O)cc(O)c2c1=O`, the inhibition in assay [1] was found to be 35.9%; in assay [2], 51.4%. The IC50 in assay [3] came out at 6.5 µM.

For the molecule `CC(C)C[C@@H](NC(=O)OC(C)(C)C)C(=O)Oc1c(-c2ccc(O)c(O)c2)oc2cc(O)cc(O)c2c1=O`, the inhibition in assay [1] was 29.2%; in assay [2] it was 44.5%.
